Measured values published in ChEMBL document CHEMBL1126557, “Novel antiasthmatic agents with dual activities of thromboxane A2 synthetase inhibition and bronchodilation. 2. 4-(3-Pyridyl)-1(2H)-phthalazinones” (J Med Chem, 1993).

Experiments:
Cavia porcellus [1] = species on record: Cavia porcellus; assay: In vitro bronchodilatory activity in guinea pig isolated tracheal strips; format: functional; conditions: Trachea
Cavia porcellus [2] = assay: Tested in vivo for anaphylactic bronchoconstriction in OA sensitized guinea pig at intraduodenal dose of 10 mg/kg for 30 min; format: functional; conditions: Lung, 0.5 h
In short: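 Male Hartley guinea pigs (300–400 g) sensitized by ip and sc injection of 50 mg ovalbumin 15 days earlier. Anesthetized with pentobarbital 35 mg/kg ip, insufflation pressure recorded. Compound 10 mg/kg intraduodenal 30 min before challenge with OA aerosol (10 mg/mL, 10 s, ultrasonic nebulizer) through a by-passed ventilatory system. Reported as % inhibition.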

Cavia porcellus [3] = assay: Tested in vivo for histamine-induced bronchoconstriction in guinea pig at intraduodenal dose of 10 mg/kg for 30 min; format: functional; conditions: 0.5 h
In short: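 Anesthetized, ventilated guinea pigs (pentobarbital 35 mg/kg ip) with insufflation pressure recorded. Histamine 2–5 μg/kg iv given repeatedly until a reproducible response. Compound 10 mg/kg injected into the duodenum through a catheter 30 min before histamine challenge. Expressed as % inhibition of the control response.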

Cavia porcellus [4] = assay: Tested in vivo for spasmogen inhalation induced collapse in conscious guinea pig in presence of acetylcholine (0.2%); format: functional
In short: (§1)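 Male guinea pigs (400–500 g), conscious, dosed orally with compound or vehicle, then placed in chambers. At 1 h, exposed for 9 min to spasmogen aerosol (acetylcholine 0.2% or histamine 0.03%). Time to collapse recorded; no collapse within 9 min counted as full protection. ≥3 doses tested. RD100 is the oral dose prolonging collapse time by 100 s over vehicle.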

Cavia porcellus [5] = assay: Tested in vivo for spasmogen inhalation induced collapse in conscious guinea pig in presence of histamine (0.03%); format: functional; in short: as §1
Cavia porcellus [6] = species on record: Cavia porcellus; assay: In vitro inhibitory effect on the contraction of guinea pig tracheal strips was examined for spontaneous contraction; format: functional; conditions: Trachea
Cavia porcellus [7] = species on record: Cavia porcellus; assay: In vitro inhibitory effect on the spasmogen-contracted guinea pig tracheal strips in presence of acetylcholine; format: functional; conditions: Trachea
In short: (§2)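 Tracheal strips in oxygenated Krebs-Henseleit, preincubated 60 min with indomethacin (3 μM) to remove spontaneous tone, resting tension 1 g. Contraction induced by acetylcholine (10^-5 M final) or histamine (10^-4 M final), with indomethacin present. Compound added cumulatively […]. […] IC50 taken from the concentration-response curve.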

Cavia porcellus [8] = species on record: Cavia porcellus; assay: In vitro inhibitory effect on the spasmogen-contracted guinea pig tracheal strips in presence of histamine; format: functional; conditions: Trachea; in short: as §2
Cavia porcellus [9] = assay: In vivo inhibitory effect on airway constriction induced by histamine 2-5 ug/kg iv at 1 min after 10 mg/kg iv dose of compound; format: functional
In short: (§3)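 Male Dunkin-Hartley guinea pigs anesthetized with pentobarbital 35 mg/kg ip, jugular vein and trachea cannulated, ventilated at 10 mL/kg, 60 strokes/min. Insufflation pressure recorded. Histamine 2–5 μg/kg iv repeated every 10 min until a reproducible control response. Compound 10 mg/kg iv 1 min before the next challenge.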

Rattus norvegicus [10] = assay: Tested ex vivo against serum TXB2 production at 1 hr after oral dose of 3 mg/kg of drug to rat; format: functional
In short: (§4)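 Male SD rats (240–260 g), fasted 20 h, dosed orally with compound in 0.5% carboxymethylcellulose or vehicle alone. At 1 h, ether anesthesia and 2 mL cardiac blood taken and clotted at 37 °C for 90 min.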

Rattus norvegicus [11] = assay: Tested ex vivo against serum TXB2 production at 1 hr after oral dose of 30 mg/kg of drug to rat; format: functional; in short: as §4
Thromboxane-A synthase [12] = target: T1, Thromboxane-A synthase (Homo sapiens, UniProt P24557); assay: Tested in vitro against TXA2 synthetase inhibitory activity in human microsome
T1 sequence (P24557 whole entry): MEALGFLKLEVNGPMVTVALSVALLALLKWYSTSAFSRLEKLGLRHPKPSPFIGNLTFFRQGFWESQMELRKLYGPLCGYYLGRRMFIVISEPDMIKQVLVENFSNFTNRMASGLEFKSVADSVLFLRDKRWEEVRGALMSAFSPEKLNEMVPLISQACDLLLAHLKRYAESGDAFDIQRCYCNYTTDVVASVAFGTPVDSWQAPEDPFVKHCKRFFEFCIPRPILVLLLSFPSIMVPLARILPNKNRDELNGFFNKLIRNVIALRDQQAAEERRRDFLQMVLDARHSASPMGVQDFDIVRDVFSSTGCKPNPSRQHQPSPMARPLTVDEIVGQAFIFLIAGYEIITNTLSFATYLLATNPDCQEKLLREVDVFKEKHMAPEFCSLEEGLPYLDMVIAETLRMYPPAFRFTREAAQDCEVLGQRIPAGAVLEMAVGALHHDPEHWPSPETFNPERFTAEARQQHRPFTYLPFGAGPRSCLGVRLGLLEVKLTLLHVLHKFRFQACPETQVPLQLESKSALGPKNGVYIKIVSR
In short: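 Commercial human platelet microsomes. Preincubated with compound for 3 min at 25 °C in Tris-HCl 15 mM, NaCl 140 mM, glucose 10 mM, pH 7.6. Arachidonic acid 1–3 μM added, then 3 min at 25 °C. Stopped by chilling and acidifying to pH 3 with HCl, centrifuged, supernatant TXB2 measured by RIA.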

Thromboxane-A synthase [13] = target: T1, Thromboxane-A synthase; assay: Tested in vitro against TXA2 synthetase inhibitory activity in human platelet
In short: (§5)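 Citrated human or rat blood centrifuged to platelet-rich plasma and platelets resuspended in Krebs-Henseleit at 1×10^8 cells/mL. Used for TXB2 production.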

Thromboxane-A synthase [14] = target: T1, Thromboxane-A synthase; assay: Tested in vitro against TXA2 synthetase inhibitory activity in human whole blood; format: tissue-based
In short: (§6)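 Non-anticoagulated human or rat blood split into 0.5-mL aliquots, each with one drug concentration or vehicle. Vortexed, then clotted 60 min at 37 °C. Serum deproteinized with EtOH and TXB2 measured by RIA. % inhibition against control.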

[15] = target: T2, Thromboxane-A synthase (Rattus norvegicus) (UniProt P49430); assay: Tested ex vivo against TXA2 production in rat serum at 1 hr after peroral dose of 30 mg/kg and anesthetized with ether; format: functional, organism-based; design: dose 30 mg/kg; in short: as §4
T2 sequence (whole entry): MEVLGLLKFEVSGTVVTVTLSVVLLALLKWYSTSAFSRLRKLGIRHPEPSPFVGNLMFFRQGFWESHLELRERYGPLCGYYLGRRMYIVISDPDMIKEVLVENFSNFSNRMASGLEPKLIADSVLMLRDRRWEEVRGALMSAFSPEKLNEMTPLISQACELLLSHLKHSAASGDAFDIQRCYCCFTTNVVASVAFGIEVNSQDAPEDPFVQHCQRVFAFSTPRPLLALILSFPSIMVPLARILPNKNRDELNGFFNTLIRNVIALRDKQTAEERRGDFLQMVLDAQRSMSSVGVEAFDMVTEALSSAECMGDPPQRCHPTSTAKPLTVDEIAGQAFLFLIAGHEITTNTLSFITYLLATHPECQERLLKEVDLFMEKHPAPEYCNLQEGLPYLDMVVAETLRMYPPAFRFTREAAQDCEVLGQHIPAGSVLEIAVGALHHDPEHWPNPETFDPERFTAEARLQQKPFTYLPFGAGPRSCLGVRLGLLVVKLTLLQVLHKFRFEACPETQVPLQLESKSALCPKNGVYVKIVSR

Thromboxane-A synthase [16] = target: T3, Thromboxane-A synthase (Rattus norvegicus, UniProt P49430); assay: Tested in vitro against TXA2 synthetase inhibitory activity in rat platelet; in short: as §5
T3 sequence (P49430 whole entry): T2 sequence (whole entry)

Thromboxane-A synthase [17] = target: T3, Thromboxane-A synthase; assay: Tested in vitro against TXA2 synthetase inhibitory activity in rat whole blood; format: tissue-based; in short: as §6
[18] = tested on: Thromboxane-A synthase (Oryctolagus cuniculus); assay: Tested in vitro against rabbit thromboxane A2 synthetase (TXA2) at 1 uM
Cavia porcellus [19] = assay: Tested in vivo for histamine-induced bronchoconstriction in guinea pig at intraduodenal dose of 60 mg/kg; format: functional
In short: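 Male Dunkin-Hartley guinea pigs under ip pentobarbital (35 mg/kg), jugular vein and trachea cannulated, ventilated at 10 mL/kg, 60 strokes/min; insufflation pressure recorded by transducer. Histamine (1–5 μg/kg iv) repeated every 10 min until the control response was reproducible. Drug given intraduodenally through a catheter 30 min before histamine challenge.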

Cavia porcellus [20] = assay: In vivo inhibitory effect on airway constriction induced by histamine 2-5 micro g/kg iv at 1 min after 10 mg/kg iv dose of compound; format: functional; in short: as §3

IC50 (Cavia porcellus [1]) | IC50 (Cavia porcellus [6]) | IC50 (Cavia porcellus [7]) | IC50 (Cavia porcellus [8]) | IC50 (Thromboxane-A synthase [12]) | IC50 (Thromboxane-A synthase [13]) | IC50 (Thromboxane-A synthase [14]) | inhibition [15] | IC50 (Thromboxane-A synthase [16]) | IC50 (Thromboxane-A synthase [17]) | inhibition [18] | Structure (SMILES) | inhibition in vivo at 10 mg/kg (Cavia porcellus [2]) | inhibition in vivo at 10 mg/kg (Cavia porcellus [3]) | RD100 (Cavia porcellus [4]) | RD100 (Cavia porcellus [5]) | inhibition in vivo at 10 mg/kg (Cavia porcellus [9]) | inhibition in vivo at 3 mg/kg (Rattus norvegicus [10]) | inhibition in vivo at 30 mg/kg (Rattus norvegicus [11]) | inhibition in vivo at 60 mg/kg (Cavia porcellus [19]) | inhibition in vivo at 10 mg/kg (Cavia porcellus [20])
1320 nM | 1600 nM | 57 µM | 46 µM | 1600 nM | 27.9 µM | 2.3 µM | 92% | 1300 nM | 1700 nM | 87% | CCn1nc(-c2cccnc2)c2ccccc2c1=O | 71% | 72% | 3.8 mg/kg | 6.5 mg/kg | 100% | 66% | 92% | – | –
1580 nM | 1800 nM | 46 µM | 28 µM | 3900 nM | 0.5 µM | 8.7 µM | 83% | 300 nM | 3300 nM | – | Cn1nc(-c2cncs2)c2ccccc2c1=O | 61% | 68% | 6.6 mg/kg | 11.2 mg/kg | – | 50% | 83% | – | –

Structure (SMILES) | IC50 (Cavia porcellus [1]) | IC50 (Cavia porcellus [6]) | IC50 (Cavia porcellus [7]) | IC50 (Cavia porcellus [8]) | IC50 (Thromboxane-A synthase [12]) | IC50 (Thromboxane-A synthase [13]) | IC50 (Thromboxane-A synthase [14]) | inhibition [15] | IC50 (Thromboxane-A synthase [16]) | IC50 (Thromboxane-A synthase [17]) | inhibition [18] | inhibition in vivo at 10 mg/kg (Cavia porcellus [2]) | inhibition in vivo at 10 mg/kg (Cavia porcellus [3]) | RD100 (Cavia porcellus [4]) | RD100 (Cavia porcellus [5]) | inhibition in vivo at 10 mg/kg (Cavia porcellus [9]) | inhibition in vivo at 3 mg/kg (Rattus norvegicus [10]) | inhibition in vivo at 30 mg/kg (Rattus norvegicus [11]) | inhibition in vivo at 60 mg/kg (Cavia porcellus [19]) | inhibition in vivo at 10 mg/kg (Cavia porcellus [20])
Cn1c(=O)c2[nH]cnc2n(C)c1=O.Cn1c(=O)c2[nH]cnc2n(C)c1=O.NCCN [AMINOPHYLLINE] | – | 44000 nM | 300 µM | 320 µM | – | – | – | 0% | – | – | – | 42% | – | 66 mg/kg | >60 mg/kg | – | – | – | 87% | 86%
